NSD2 inh: NSD2 histone methyltransferase inhibitors, primary screen, biochemical, AlphaScreen, single concentration, set 2; Histone-lysine N-methyltransferase NSD2 (Homo sapiens), O96028; NSD2 peptide methylation, 120 min; inhibition, % at 12.5 µM; actives 0.54% (n = 310,000); AID 743445, 2014
Target sequence (O96028 whole entry, looked up): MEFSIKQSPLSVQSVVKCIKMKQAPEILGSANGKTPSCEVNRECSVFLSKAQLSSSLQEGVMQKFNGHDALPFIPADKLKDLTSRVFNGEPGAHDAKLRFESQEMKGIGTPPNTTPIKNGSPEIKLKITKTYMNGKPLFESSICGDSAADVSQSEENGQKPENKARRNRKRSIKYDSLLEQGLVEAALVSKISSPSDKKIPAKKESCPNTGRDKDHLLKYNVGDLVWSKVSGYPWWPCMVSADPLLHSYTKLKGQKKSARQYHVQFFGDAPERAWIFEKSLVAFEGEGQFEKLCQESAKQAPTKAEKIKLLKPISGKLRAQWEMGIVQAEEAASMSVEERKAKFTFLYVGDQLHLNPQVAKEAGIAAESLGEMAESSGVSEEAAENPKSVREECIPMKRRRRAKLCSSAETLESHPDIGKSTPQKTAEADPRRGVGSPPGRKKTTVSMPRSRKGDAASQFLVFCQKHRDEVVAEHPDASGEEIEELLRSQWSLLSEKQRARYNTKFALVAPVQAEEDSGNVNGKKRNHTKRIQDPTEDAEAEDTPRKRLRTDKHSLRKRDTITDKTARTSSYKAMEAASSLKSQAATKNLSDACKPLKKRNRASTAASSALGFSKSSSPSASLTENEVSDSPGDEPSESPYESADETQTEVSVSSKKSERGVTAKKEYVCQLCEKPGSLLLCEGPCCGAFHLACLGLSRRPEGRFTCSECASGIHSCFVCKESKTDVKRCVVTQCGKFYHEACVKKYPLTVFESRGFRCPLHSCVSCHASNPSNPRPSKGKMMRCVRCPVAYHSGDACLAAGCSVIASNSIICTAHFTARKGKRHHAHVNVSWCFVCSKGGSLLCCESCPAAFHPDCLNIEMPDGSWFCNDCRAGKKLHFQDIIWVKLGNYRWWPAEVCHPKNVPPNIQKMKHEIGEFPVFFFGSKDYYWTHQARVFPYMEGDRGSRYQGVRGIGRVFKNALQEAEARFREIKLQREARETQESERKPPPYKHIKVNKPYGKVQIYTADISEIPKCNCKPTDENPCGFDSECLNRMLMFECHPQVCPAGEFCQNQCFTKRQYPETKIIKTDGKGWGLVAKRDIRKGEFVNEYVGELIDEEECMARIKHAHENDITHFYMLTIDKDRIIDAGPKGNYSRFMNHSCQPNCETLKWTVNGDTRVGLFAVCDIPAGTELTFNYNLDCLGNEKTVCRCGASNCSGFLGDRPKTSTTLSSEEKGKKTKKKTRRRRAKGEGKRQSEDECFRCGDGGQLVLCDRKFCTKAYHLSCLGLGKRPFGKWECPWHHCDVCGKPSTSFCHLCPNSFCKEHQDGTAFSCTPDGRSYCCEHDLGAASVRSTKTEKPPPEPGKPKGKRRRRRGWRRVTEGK
CASP6 VEID inh: human caspase-6 inhibitors, primary screen, biochemical, VEID-R110 fluorescence, single point, set 2. inhibition, % at 12.5 µM. actives 0.53% (n = 350,000). P55212. AID 686996, 2013. purified caspase-6, Z-VEID-R110 cleavage fluorescence;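 active = mean inhibition across replicates at least about 35%, with every replicate also reaching that limit, limit read from the data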;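 note: 0% = median of neutral control wells and 100% = no fluorescence left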
HCV NS3 hel inh: inhibitors of HCV NS3 helicase, primary screen, biochemical, Cy5 molecular beacon fluorescence. Hepatitis C virus NS3 helicase. NS3 helicase DNA unwinding. inhibition, % at 10.9 µM. actives 0.56% (n = 290,000). AID 1800, 2009;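 active = inhibition above the mean of all tested compounds plus 3 SD, set per campaign, cut at about 35% in these data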;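 note: 0% = DMSO wells and 100% = thioflavine S control wells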
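Control set: DMSO versus 110 µM thioflavine S; Material: NS3 helicase fragment of HCV; Measured by: Cy5 fluorescence at 0 and 60 min, beacon hairpin quenching; Read-out basis: percent inhibition from t60/t0 fluorescence ratio; Times: reaction time 60 min, 25 °C; Repeats: single replicate; Compound dosing: single dose, 10.9 µM nominal final, DMSO 0.8% final.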
DNMT1 block: human DNMT1 methyltransferase inhibitors, primary screen, biochemical, molecular beacon, fluorescence, HinP1I cleavage, uHTS; DNA (cytosine-5)-methyltransferase 1 (Homo sapiens), P26358; inhibition (reported as % activation of signal), % at 10 µM; actives 0.83% (n = 360,000); AID 588458, 2011
Starred values were filed as active, the others as inactive; · = no result shown; + = active, no number. Sampled rows, rich in hits. Any-hit rate of the full collection: about 1.5%. Cut-off read from the data, not from the text of the source, unless noted: active = inhibition above about 50%; inactive = the rest.

SMILES | NSD2 inh | CASP6 VEID inh | HCV NS3 hel inh | DNMT1 block
COC(=O)c1c(NC(=O)CSc2n[nH]c(N)n2)sc(C)c1C | 0 | · | -4 | -10
COc1cc(/C=C2/C(=O)NN(c3cccc(C)c3)C2=O)cc([N+](=O)[O-])c1O | 15 | 31 | 20 | 58*
COc1ccc(NC(=O)CSc2sc3c(O)cc(=O)[nH]c3c2C#N)c(OC)c1 | 47 | 59* | 19 | 24
CSc1ccc(CN2CCC2(C)C(=O)Nc2cccc(NS(C)(=O)=O)c2)cc1 (stereo not drawn) | 6 | 41* | · | 0
CN(C)C(=O)c1ccc(NC(=O)c2cc(-c3ccco3)nc3ccccc23)cc1 | 2 | 28 | 14 | 50*
O=C1C(N2CCOCC2)=C(n2nnc3ccccc32)C(=O)c2ccccc21 | 117* | · | -9 | 24
O=C(Nc1ccccc1)[C@H]1[C@H](CO)[C@H]2Cn3c(ccc(C4=CCCCC4)c3=O)[C@H]2N1Cc1ccccn1 | · | 8 | · | ·
O=C(C[C@H]1C=C[C@H](NC(=O)c2ccc(F)cc2)[C@H](CO)O1)NCc1ccncn1 | · | -4 | · | ·
C[C@H](CO)N1C[C@H](C)[C@H](CN(C)S(=O)(=O)c2ccccc2F)Oc2ncc(C#Cc3ccccc3F)cc2C1=O | · | 1 | · | ·
COc1ccccc1NC1=C(N2CCCCC2)C(=O)c2ccccc2C1=O | 93* | · | 11 | -3
O=C(O)C[C@H]1CC[C@H]2[C@@H](COC[C@H](O)CN2S(=O)(=O)c2ccc(Oc3ccccc3)cc2)O1 | · | 40* | · | ·
O=C(COC(=O)C12CC3CC(CC(C3)C1)C2)Nc1nccs1 | 0 | -2 | 1 | 6
Nc1c(/C=C2/C=CC(=O)C(O)=C2)c(=O)nc2sc(CC(=O)N3CCCCC3)nn12 | 142* | 83* | 30 | 81*
C[C@@H]1CN([C@@H](C)CO)C(=O)c2cc(C3=CCCC3)cnc2O[C@@H]1CN(C)C | · | -1 | · | ·
CN1c2ccc(-c3cccc(F)c3)cc2[C@@H]2[C@@H](CCN2S(=O)(=O)c2cccc(F)c2)[C@H]1CO | · | 2 | · | ·
O=C(COC(=O)c1ccccc1OCc1ccccc1Cl)NC1CCS(=O)(=O)C1 (stereo not drawn) | 0 | 61* | · | 1
Cc1ccc(NC(=O)CN2C(=O)S/C(=C\c3ccc(C(=O)O)cc3)C2=O)cc1 | -1 | 43* | 14 | 46
CC(C)NC(=O)N1CC(=O)N2[C@H](CO)[C@@H](c3ccc(/C=C/c4ccccc4)cc3)[C@H]2C1 | · | 2 | · | ·
COc1ccccc1S(=O)(=O)N[C@@H]1C=C[C@@H](CC(=O)NCc2cc(F)cc(F)c2)O[C@H]1CO | · | 0 | · | ·
FC(F)(F)c1ccc(Cl)c(-n2c(-c3cc(-c4ccco4)[nH]n3)n[nH]c2=S)c1 | 5 | 69* | 28 | -1
O=C1C(Cl)=C(NCc2cccnc2)C(=O)c2ccccc21 | 48 | 87* | -1 | -4
Cc1ccc(S(=O)(=O)Nc2ccc3c(c2)C(=O)N([C@H](C)CO)C[C@@H](C)[C@H](CN(C)C(=O)Nc2ccc(F)cc2)OCCCC[C@H](C)O3)cc1 | · | -2 | · | ·
COc1cc(/C=C(/C#N)C(=O)Nc2ccccc2)ccc1OCc1ccc(C(=O)O)cc1 | 1 | 37* | 19 | -2
CCO/C=C1/C(=O)N(Cc2ccccc2)C(=O)c2ccccc21 | 4 | 94* | 4 | 1
N=C1/C(=C\c2ccc(-c3cccc(C(=O)O)c3)o2)C(=O)N=C2SC=C(c3ccccc3)N12 | · | 50* | 18 | 90*
SMILES | NSD2 inh | CASP6 VEID inh | HCV NS3 hel inh | DNMT1 block
COc1ccc(N)c2c1C(=O)c1ccccc1C2=O | · | · | 2 | -2
COc1ccc(S(=O)(=O)N2C[C@H](O)COC[C@@H]3O[C@@H](CC(=O)NCc4ccc(Cl)c(Cl)c4)CC[C@H]32)cc1 | · | 2 | · | ·
CO[C@H]1CN(C)C(=O)c2ccc(NC(=O)C3CC3)cc2OC[C@@H](C)N(C(=O)c2ccccc2F)C[C@H]1C | · | 4 | · | ·
CCc1ccccc1OCC(=O)OCC(=O)N1CC(=O)Nc2ccccc21 | 2 | 60* | 1 | 4
O=[N+]([O-])c1ccc(N2CCCC2)cc1N1CCCC1 | 53* | · | -9 | -3
Cc1ccc(C)n1-c1sccc1C(=O)O | · | · | 25 | 107*
O=C(Nc1ccc2c(c1)OCO2)N[C@H]1CC[C@H](CCNC(=O)C2CC2)O[C@@H]1CO | · | 1 | · | ·
Nc1nc(O)c(N=Nc2ccc(S(N)(=O)=O)cc2)c(=O)[nH]1 | · | 6 | 4 | ·
Cc1ccc(C(=O)OCC(=O)NCc2ccco2)cc1C | 1 | 2 | · | 4
N#C/C(=C/c1ccco1)C(N)=S | -14 | 46* | 24 | 17
CC(=O)n1cc([C@@H]2C=C(C(N)=O)O[C@H](OCCCCO)C2)c2ccccc21 | · | 0 | · | ·
CCN1CCN(C(=O)c2ccc(CS(=O)(=O)Cc3ccccc3C)o2)CC1 | 9 | -1 | 15 | 5
Cc1cccc(/C=C(\C(=O)O)c2ccc(S(=O)(=O)N3CCCC3)s2)c1 | 9 | 52* | · | 62*
C[C@H]1CN([C@@H](C)CO)C(=O)Cc2cc(NC(=O)Cc3ccccc3)ccc2O[C@@H]1CN(C)Cc1ccc(C(=O)Nc2ccccc2N)cc1 | · | 1 | · | ·
COc1cc(NC(=O)Cn2cnc(C(=O)Nc3ccc(C)c(C)c3)n2)cc(OC)c1OC | · | 2 | · | 0
O=C(O)c1ccc(Cl)c(S(=O)(=O)Nc2ccc3cn[nH]c3c2)c1 | 13 | 37* | 9 | 25
CN(C)c1ccc(C(=O)N2CCNC(=O)C2CC(=O)Nc2ccc(F)cc2)cc1 (stereo not drawn) | 2 | 8 | -20 | 0
Nc1c(/C=C2/C=CC(=O)C(O)=C2)c(=O)nc2sc(CC(=O)N3CCCC3)nn12 | 119* | 48* | 3 | 21
C[C@@H]1CN([C@@H](C)CO)C(=O)c2cc(C#CCN(C)C)cnc2O[C@@H]1CN(C)C(=O)c1ccc2c(c1)OCO2 | · | -3 | · | ·
COc1ccc2cc(C(=O)Nc3ccc(O)cc3)sc(=O)c2c1OC | -1 | 0 | 1 | -3
O=C1OC(c2ccc(Cl)cc2)=N/C1=C\C=C\c1ccco1 | 0 | 64* | 33 | 34
O=C(CSc1n[nH]c(-c2ccco2)n1)Nc1ccccc1F | 2 | 46* | 2 | -3
COc1ccccc1NC(=O)CN1CCN(CC(=O)Nc2ccccc2Cl)CC1 | -3 | -2 | 3 | 2
CCOc1cc(/C=C(/NC(C)=O)C(=O)O)cc(Cl)c1OCc1cccc(Br)c1 | 12 | 39* | 25 | 1
O=C1NC(=O)/C(=C\c2ccc(Br)o2)S1 | 11 | 49* | 20 | 43
